Source: ChEMBL document CHEMBL1145389, “Total synthesis and biological evaluation of C16 analogs of (-)-dictyostatin” (2007)
One block for each molecule: values may come before it.

Columns and labels:
Bos taurus [1] = organism: Bos taurus; experiment: Induction of bovine brain tubulin polymerization at 10 uM relative to paclitaxel
Bos taurus [2] = organism: Bos taurus; experiment: Displacement of [3H]paclitaxel from bovine brain tubulin at 4 uM
In short: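 Competition at 37 °C: 4 µM test agent against 2 µM [³H]paclitaxel for binding to microtubules assembled from 2 µM bovine brain tubulin with 20 µM dideoxyGTP; reported as percent competition.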

1A9/ptx-10 = experiment: Growth inhibition of beta tubulin Phe270Val mutant expressing human 1A9/Ptx10 cells after 72 hrs; format: functional; conditions: 1A9/ptx-10, 72 h
In short: (§1)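 GI50 determined after 72 h continuous exposure to test agent in ovarian carcinoma 1A9 cells and in paclitaxel-resistant 1A9 clones carrying mutant β-tubulin (Ptx10, βPhe270→Val; Ptx22, βAla364→Thr).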

HeLa = experiment: Increase in cellular tubulin polymer mass in HeLa cells assessed as minimum detectable effective concentration after 21 hrs; format: functional, Homo sapiens
In short: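 HeLa cells exposed continuously for 21 h; lowest concentration producing a detectable rise in cellular tubulin polymer mass recorded as MDEC.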

1A9 = experiment: Growth inhibition of human 1A9 cells after 72 hrs; format: functional; conditions: 1A9, 72 h
In short: as §1

1A9/ptx-22 = experiment: Growth inhibition of beta tubulin A364T mutant expressing human 1A9/Ptx22 cells after 72 hrs; format: functional; conditions: 1A9/ptx-22, 72 h
In short: as §1

% tubulin polymerization (Bos taurus [1]): 3%
Activity (Bos taurus [2]): 4%
Compound: C=C/C=C\[C@H](C)[C@H](O)[C@@H](C)[C@H]1CC[C@@H](C)C[C@H](C)[C@@H](O)[C@@H](C)/C=C\[C@@H](O)C[C@H](O)[C@H](C)/C=C/C=C\C(=O)O1
GI50 (1A9/ptx-10): 44200 nM
Activity (HeLa): > 5000 nM
GI50 (1A9): 7800 nM
GI50 (1A9/ptx-22): 53800 nM

% tubulin polymerization (Bos taurus [1]): 6%
Activity (Bos taurus [2]): 7%
Compound: C=C/C=C\[C@H](C)[C@H](O)[C@H](C)[C@@H]1CC/C=C\[C@H](C)[C@@H](O)[C@@H](C)/C=C\[C@H](O)C[C@H](O)[C@H](C)/C=C\C=C\C(=O)O1
GI50 (1A9/ptx-10): 32700 nM
Activity (HeLa): > 5000 nM
GI50 (1A9): > 50000 nM
GI50 (1A9/ptx-22): > 50000 nM

% tubulin polymerization (Bos taurus [1]): 1%
Activity (Bos taurus [2]): 11%
Compound: C=C/C=C\[C@H](C)[C@@H]1OC(=O)/C=C\C=C\[C@@H](C)[C@@H](O)C[C@@H](O)/C=C\[C@H](C)[C@H](O)[C@@H](C)/C=C\CC[C@@H](O)[C@@H]1C
GI50 (1A9/ptx-10): 19300 nM
Activity (HeLa): > 5000 nM
GI50 (1A9): 4260 nM
GI50 (1A9/ptx-22): 4600 nM

% tubulin polymerization (Bos taurus [1]): 10%
Activity (Bos taurus [2]): 5%
Compound: C=C/C=C\[C@H](C)[C@@H]1OC(=O)/C=C/C=C/[C@@H](C)[C@@H](O)C[C@H](O)/C=C\[C@H](C)[C@H](O)[C@@H](C)/C=C\CC[C@@H](O)[C@@H]1C
GI50 (1A9/ptx-10): 23700 nM
Activity (HeLa): 647 nM
GI50 (1A9): 210 nM
GI50 (1A9/ptx-22): 847 nM

% tubulin polymerization (Bos taurus [1]): 107%
Activity (Bos taurus [2]): 38%
Compound: C=C/C=C\[C@H](C)[C@@H]1OC(=O)/C=C\C=C\[C@@H](C)[C@@H](O)C[C@H](O)/C=C\[C@H](C)[C@H](O)[C@@H](C)/C=C\CC[C@@H](O)[C@@H]1C
GI50 (1A9/ptx-10): 942 nM
Activity (HeLa): 11 nM
GI50 (1A9): 8.3 nM
GI50 (1A9/ptx-22): 62 nM

More lines, now with the values behind:

Compound: C=C/C=C\[C@H](C)[C@H](OC(N)=O)[C@@H](C)[C@H](O)[C@@H](C)C/C=C\[C@H](C)[C@@H](O)[C@@H](C)/C=C\[C@@H](O)C[C@@H]1OC(=O)[C@H](C)[C@@H](O)[C@H]1C
Activity (Bos taurus [2]): 75%
GI50 (1A9/ptx-10): 33 nM
Activity (HeLa): 29 nM
GI50 (1A9): 3.7 nM
GI50 (1A9/ptx-22): 30 nM

Compound: C=C/C=C\[C@H](C)[C@@H]1OC(=O)/C=C\C=C\[C@@H](C)[C@@H](O)C[C@H](O)/C=C\[C@H](C)[C@H](O)[C@@H](C)CCCC[C@@H](O)[C@@H]1C
% tubulin polymerization (Bos taurus [1]): 91%
Activity (Bos taurus [2]): 48%
GI50 (1A9/ptx-10): 470 nM
Activity (HeLa): 25 nM
GI50 (1A9): 0.41 nM
GI50 (1A9/ptx-22): 5.6 nM

Compound: CC(=O)O[C@H]1C(=O)[C@@]2(C)[C@H]([C@H](OC(=O)c3ccccc3)[C@]3(O)C[C@H](OC(=O)[C@H](O)[C@@H](NC(=O)c4ccccc4)c4ccccc4)C(C)=C1C3(C)C)[C@]1(OC(C)=O)CO[C@@H]1C[C@@H]2O [PACLITAXEL]
% tubulin polymerization (Bos taurus [1]): 100%
GI50 (1A9/ptx-10): 64 nM
Activity (HeLa): 5.2 nM
GI50 (1A9): 0.71 nM
GI50 (1A9/ptx-22): 51 nM

Compound: C=C/C=C\[C@H](C)[C@@H]1OC(=O)/C=C\C=C\[C@@H](C)[C@@H](O)C[C@H](O)/C=C\[C@H](C)[C@H](O)[C@@H](C)C[C@H](C)CC[C@@H](O)[C@@H]1C
% tubulin polymerization (Bos taurus [1]): 9%
Activity (Bos taurus [2]): 11%
GI50 (1A9/ptx-10): 862 nM
Activity (HeLa): 1280 nM
GI50 (1A9): 61 nM
GI50 (1A9/ptx-22): 543 nM

Compound: C=C/C=C\[C@H](C)[C@H](OC(N)=O)[C@@H](C)[C@H](O)[C@@H](C)C/C(C)=C\[C@H](C)[C@@H](O)[C@@H](C)/C=C\[C@@H](O)C[C@@H]1OC(=O)[C@H](C)[C@@H](O)[C@H]1C [DISERMOLIDE]
% tubulin polymerization (Bos taurus [1]): 148%
Activity (Bos taurus [2]): 76%
GI50 (1A9/ptx-10): 6.2 nM
Activity (HeLa): 65 nM
GI50 (1A9): 1.7 nM
GI50 (1A9/ptx-22): 7 nM

Compound: C=C/C=C\[C@H](C)[C@@H]1OC(=O)/C=C\C=C\[C@@H](C)[C@@H](O)C[C@H](O)/C=C\[C@H](C)[C@H](O)[C@@H](C)C[C@@H](C)CC[C@@H](O)[C@@H]1C [DICTYOSTATIN]
Activity (Bos taurus [2]): 75%
GI50 (1A9/ptx-10): 3.2 nM
Activity (HeLa): 5.4 nM
GI50 (1A9): 0.69 nM
GI50 (1A9/ptx-22): 1.3 nM
